# Test results taken from ChEMBL document CHEMBL1124114, “Peripherally acting enkephalin analogues. 1. Polar pentapeptides” (J Med Chem, 1988).
# Numbered stars: 1 amine (or outer) side, 2 acyl side, 3 side chain; on linkers, the order of the positions; unused ones are H or OH. Square brackets hold non-standard residues; d marks the D form. Peptide text beside a SMILES is read from it. * marks the point of attachment. Phe(4-NO2) = N[C@@H](Cc1ccc([N+](=O)[O-])cc1)C(=O)O; Tyr(Nα-amidino) = N=C(N)N[C@@H](Cc1ccc(O)cc1)C(=O)*; X1 = O=C([C@@H](CSS(=O)(=O)O)N[*:1])[*:2]; X3 = O=C([C@@H](CCS(=O)(=O)O)N[*:1])[*:2]; X2 = C[S+](C)CC[C@@H](N[*:1])C(=O)[*:2]
# How the values were obtained:
# Assay type in all cases: functional
# Mus musculus [1] = assay: In vivo inhibition of phenyl-1,4-benzoquinone(PBQ) -induced writhing in mice (sc)
# Outline: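 Female CD1 Charles River mice, groups of five to six; PBQ 2.5 mg kg⁻¹ ip (10 mL kg⁻¹). Drug or vehicle sc 30 min before PBQ; writhes (abdominal contractions/hind-limb extensions) counted 2.5 min starting 10 min post-PBQ. ED50 = dose halving writhes vs vehicle, from linear regression.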
# [2] = Dose ratio in the presence / absence of N-methyl-nalorphine (11.5 mg/kg) in acetic acid (AA) writhing
# Outline: (§1)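 Male TFW Tuck mice, groups of five to six; acetic acid (0.6%) ip at 25 mL kg⁻¹; writhes counted 5 min starting 15 min post-irritant. N-methylnalorphine 11.5 mg kg⁻¹ ip 20 min before sc agonist (both 10 mL kg⁻¹). ED50 by linear regression (50% writhe reduction vs vehicle); dose ratio = shift of parallel regression lines with/without antagonist.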
# Mus musculus [3] = species on record: Mus musculus; assay: Effective dose was measured in hot plate test.
# Outline: (§2)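 Male CFLP mice (Hacking and Churchill), groups of five to six, placed on copper plate at 55 °C; endpoint paw licking/shaking or jumping, 30-s cut-off. Drugs sc, 10 mL kg⁻¹. ED50 = dose doubling response latency vs vehicle, by parallel-line probit analysis.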
# Cavia porcellus = species on record: Cavia porcellus; assay: In vitro opioid activity of compound in the GPI (guinea pig ileum) by determination of inhibition of electrically induced contractions
# Outline: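 Terminal ileum segments from 300-350 g guinea pigs in 20-mL bath, 1-g tension, Krebs' bicarbonate gassed 95% O2/5% CO2. Coaxial stimulation 0.1 Hz, 0.5 ms, supramaximal voltage; isotonic recording of contractions. Dose-response curves with 15-min washout between doses; opioid nature checked by reversal with naloxone (1 μg mL⁻¹).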
# Mus musculus [4] = assay: In vivo inhibition of Acetic acid-induced writhing in mice (sc)
# Outline: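 Male TFW Tuck mice, five to six per group; acetic acid (0.6%) ip, 25 mL kg⁻¹; writhes counted for 5 min from 15 min after irritant. Compounds sc, 10 mL kg⁻¹. ED50 = dose giving 50% fewer writhes than vehicle, by linear regression.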
# [5] = Dose ratio in the presence/absence of N-methyl-nalorphine (11.5 mg/kg) in acetic acid (AA) writhing; outline: as §1
# Mus musculus [6] = assay: Effective dose was measured in hot plate test; no effect 25 mg/kg; outline: as §2
SMILES,ED50 (Mus musculus [1]) [mg/kg],Ratio [2],ED50 (Mus musculus [3]) [mg/kg],IC50 for inhibition of electrically induced contractions (Cavia porcellus) [nM],ED50 (Mus musculus [4]) [mg/kg],Ratio [5],ED50 at 25 mg/kg (Mus musculus [6]) [mg/kg]
NC(=O)[C@@H]1CCCN1C(=O)[C@H](Cc1ccc([N+](=O)[O-])cc1)NC(=O)CNC(=O)[C@@H](CCC(=O)O)NC(=O)[C@@H](N)Cc1ccc(O)cc1,3,5.5,7.6,9,1.4,–,–
NC(=O)[C@@H]1CCCN1C(=O)[C@H](Cc1ccc([N+](=O)[O-])cc1)NC(=O)CNC(=O)[C@@H](CCCN=C(N)N)NC(=O)[C@@H](N)Cc1ccc(O)cc1,4.9,5.5,35,132,5.7,–,–
NC(=O)[C@@H]1CCCN1C(=O)[C@H](Cc1ccc([N+](=O)[O-])cc1)NC(=O)CNC(=O)[C@@H](CSCCS(=O)(=O)[O-])NC(=O)[C@@H](N)Cc1ccc(O)cc1.[Na+],–,4,–,3.6,0.1,–,–
N=C(N)N[C@@H](Cc1ccc(O)cc1)C(=O)N[C@H](CCC(=O)O)C(=O)NCC(=O)N[C@@H](Cc1ccc([N+](=O)[O-])cc1)C(=O)N1CCC[C@H]1C(N)=O,0.3,1.2,5.3,414,0.5,–,–
Cl.NC(=O)[C@@H]1CCCN1C(=O)[C@H](Cc1ccc([N+](=O)[O-])cc1)NC(=O)CNC(=O)[C@@H](CS(=O)(=O)O)NC(=O)[C@@H](N)Cc1ccc(O)cc1,–,–,19,89.4,5.9,–,–
C[S+](C)CC[C@@H](NC(=O)[C@H](Cc1ccc(O)cc1)N=C(N)N)C(=O)NCC(=O)N[C@@H](Cc1ccc([N+](=O)[O-])cc1)C(=O)N1CCC[C@H]1C(N)=O.Cl.Cl,1.1,4.2,10.9,525,0.5,–,–
CSCC[C@H](NC(=O)[C@@H](N)Cc1ccc(O)cc1)C(=O)NCC(=O)N[C@@H](Cc1ccc([N+](=O)[O-])cc1)C(=O)N1CCC[C@H]1C(N)=O (H-YMG[Phe(4-NO2)]P-NH2),0.4,1.2,1.6,1.8,0.1,–,–
NC(=O)[C@@H]1CCCN1C(=O)[C@H](Cc1ccc([N+](=O)[O-])cc1)NC(=O)CNC(=O)[C@@H](CSS(=O)(=O)O)NC(=O)[C@@H](N)Cc1ccc(O)cc1 (H-Y[X1]G[Phe(4-NO2)]P-NH2),0.4,3.9,9.7,7.5,0.5,–,–
C[S+](C)CC[C@@H](NC(=O)[C@@H](N)Cc1ccc(O)cc1)C(=O)NCC(=O)N[C@@H](Cc1ccc([N+](=O)[O-])cc1)C(=O)N1CCC[C@H]1C(N)=O.Cl.Cl (H-Y[X2]G[Phe(4-NO2)]P-NH2),3.1,–,–,61.2,8.1,3.3,–
Cl.NC(=O)[C@@H]1CCCN1C(=O)[C@H](Cc1ccc([N+](=O)[O-])cc1)NC(=O)CNC(=O)[C@@H](CCS(=O)(=O)O)NC(=O)[C@@H](N)Cc1ccc(O)cc1 (H-Y[X3]G[Phe(4-NO2)]P-NH2),3.1,4.2,18.6,807,3.5,–,–
N=C(N)NCCC[C@@H](NC(=O)[C@H](Cc1ccc(O)cc1)NC(=N)N)C(=O)NCC(=O)N[C@@H](Cc1ccc([N+](=O)[O-])cc1)C(=O)N1CCC[C@H]1C(N)=O ({Tyr(Nα-amidino)}-[dR]G[Phe(4-NO2)]P-NH2),1.3,4.6,–,420,0.8,–,25
CN1CC[C@]23c4c5ccc(O)c4O[C@H]2[C@@H](O)C=C[C@H]3[C@H]1C5 [MORPHINE],–,–,–,–,0.5,–,–
